The text below walks through data of paper PMC4779681 (Journal of immunology (Baltimore, Md. : 1950), 2016).

Experiment [1] concerns OT-I T cells. The experiment in a line: Sorted Q4 OVA primed OT-I cells transferred and rechallenged with N4 OVA peptide. The note with it: N4 OVA peptide rechallenge in naïve congenic hosts, day 5, p=0.0012. In kind it is in vivo, mouse. The gist of the method: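 OT-I splenocytes (3×10⁶) were primed for 3 days with 0.1 μM Q4 OVA peptide, 0.1 μg/mL anti-CD28 and 10 ng/mL IL-2. Dead cells were removed, then cells were cultured overnight in 10 ng/mL IL-15. Live CD8⁺CD44^hiThy1.1⁺ cells were sorted into CD45RB^hi/lo, transferred to naïve congenic hosts and rechallenged with N4 OVA peptide. CD45RB was assessed 5 days later; 2–3 independent experiments.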

Experiment [2] has as its system OT-I T cells. Kind of experiment: OT-I primary effector and memory populations after LM-OVA APL infection. In kind it is in vivo, mouse. The note with it: for Memory OT-I cells (frequency/number) in pooled secondary lymphoid organs: LM-N4 OVA or LM-V4 OVA infection, week 4-5 post infection, Thy1.1 enrichment; for CD45RB^hi frequency, primary effectors: OT-I in blood, day 7 post LM infection; for CD45RB^hi frequency, memory cells: OT-I in secondary lymphoid tissue, 4 weeks post LM infection; for IL-2 expression by primary effectors: day 7 primary effectors; for Memory phenotype markers CD44, CD127, CD69, Granzyme B: memory OT-I cells primed by LM-OVA APL. The gist of the method:
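OT-I donor cells (1.0 × 10⁴, Thy1.1⁺, in PBS) given i.v. to CD45.1⁺ male hosts; 10⁴ CFU LM-OVA APL i.p. 24 h later. Day 7: blood with RBC lysis, gated CD8⁺CD44^hiThy1.1⁺. Week 4 (day 28–35): spleen plus pooled LNs, anti-Thy1.1 PE/anti-PE bead enrichment. Cytokines by intracellular staining after 5 h at 37 C with 1 μM N4 OVA peptide plus GolgiPlug. Counts by counting beads.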

The test system of experiment [3] is OT-I T cells. Kind of experiment: Secondary effectors after N4 OVA peptide footpad rechallenge. In kind it is in vivo, mouse. The note with it: for CD45RB^hi frequency, secondary effectors: N4 OVA peptide 10 μg per hind foot pad, draining popliteal LN, 5 days later; for CD62L^lo frequency, CD45RB^lo vs CD45RB^hi fraction: CD45RB^lo vs respective CD45RB^hi population.

For experiment [4], the system named is OT-I T cells. The experiment in a line: In vitro OVA APL OT-I stimulation. The format is cell-based, mouse. The settings on record: for hnRNPLL expression: OT-I cells primed with peptide 3 days in vitro (0.1 μM).
Experiment [5] concerns OT-I T cells. In kind it is in vivo, mouse. The note with it: vs N4 OVA primed. The gist of the method: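 Memory mice, OT-I-transferred and LM-infected, received full-thickness tail and ear skin grafts expressing N4 OVA on the dorsal thorax 5 weeks post infection. Draining LN OT-I cells were counted with counting beads on day 5 post graft. Fold expansion was taken from day 0 to day 5.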

In experiment [6] the test system is OT-I T cells. The settings on record: between N4 and V4 OVA; cited from earlier work.

Take SIIQFEKL [Q4 OVA]: the “Proliferation of sorted CD45RB^hi vs CD45RB^lo cells” value in experiment [1] is “proliferated to a significantly greater number”.
With SIINFEKL [N4 OVA], in experiment [2], the “Memory OT-I cells (frequency/number) in pooled secondary lymphoid organs” value was 8.0×10^4±3.3×10^4; the “CD45RB^hi frequency, primary effectors” value came out at 48.9±2.2%; the “CD45RB^hi frequency, memory cells” value was 54.7±6.76%; the “IL-2 expression by primary effectors” value was “similarly low levels of IL-2”. Further, the “Memory phenotype markers CD44, CD127, CD69, Granzyme B” value in experiment [2] is “high levels of CD44 and CD127, and low levels of CD69 and Granzyme B”. Moreover, the “CD45RB^hi frequency, secondary effectors” value in experiment [3] is on record as 30.2±3.39%. Also, in experiment [3] (secondary effectors), the “CD62L^lo frequency, CD45RB^lo vs CD45RB^hi fraction” value is “greater frequency”. Also, the hnRNPLL expression result in experiment [4] is listed as “increased”. Further, the “Nur77 and CD69 expression, CD45RB^hi vs CD45RB^lo cells” value in experiment [4] (V4 OVA Tm cells restimulated 5 h with N4 OVA or OVA APL, 0.1 μM) is “significantly greater in CD45RB^hi cells”.
Consider SIIVFEKL [V4 OVA], for which, in experiment [2], the “Memory OT-I cells (frequency/number) in pooled secondary lymphoid organs” value is 1.3×10^3±5.3×10^2; the “CD45RB^hi frequency, primary effectors” value came out at 68.7±3.6%; the “CD45RB^hi frequency, memory cells” value turned out to be 79.3±3.4%; the “IL-2 expression by primary effectors” value was “similarly low levels of IL-2”. In experiment [2], the “Memory phenotype markers CD44, CD127, CD69, Granzyme B” value is “high levels of CD44 and CD127, and low levels of CD69 and Granzyme B”. Also, the “Fold lower frequency of CD8^+ OT-I effectors in blood vs N4 OVA priming” value in experiment [2] (day 7 post LM infection (10^4 CFU i.p.), 10^4 OT-I transferred) is recorded as ~ 80 fold. Further, the “Fold lower frequency of memory OT-I cells vs N4 OVA priming” value in experiment [2] (secondary lymphoid organs, memory, LM infection) turned out to be 61 fold. Besides, in experiment [5] (day 0 to day 5 post N4 OVA skin graft), the “Fold expansion of memory cells post graft” value is on record as “greater fold expansion”. In experiment [5] (day 5 post N4 OVA skin graft), the “Number of OT-I cells recovered in draining lymph nodes” value was “fewer”. The “CD45RB^hi frequency, secondary effectors” value in experiment [3] came out at 19.6±1.96%. Further, in experiment [3] (secondary effectors), the “PD-1 expression in CD45RB^lo fraction” value is on record as “significantly upregulated” and the “CD62L^lo frequency, CD45RB^lo vs CD45RB^hi fraction” value is “greater frequency”. For the same sequence, the “IL-2Rβ (CD122) expression” value in experiment [3] (secondary effectors, CD45RB^lo vs CD45RB^hi) is recorded as “significantly lower”. The “CD62L^lo frequency within CD45RB^lo population” value in experiment [3] (secondary effectors, V4 OVA vs N4 OVA primed CD45RB^lo) was “slightly smaller frequency”. Further, the “IFN-γ^+ or TNF^+ frequency, CD45RB^lo vs CD45RB^hi” value in experiment [3] (secondary effectors, high affinity rechallenge) is on record as “did not possess greater frequencies”. In addition, the “Loss of CD45RB^hi cells relative to resting memory” value in experiment [3] (secondary effectors, vs N4 OVA primed) is recorded as “significantly greater”. Also, in experiment [3] (vs CD45RB^hi cells and N4 OVA primed CD45RB^lo cells), the “IL-2Rα (CD25) expression, CD45RB^lo cells” value is on record as “significantly higher levels”. For the same sequence, the hnRNPLL expression result in experiment [4] was “not induced”. Moreover, the “Range in relative functional avidity” value in experiment [6] is recorded as 680 fold.
